Results taken from PubChem BioAssay AID624007 (Broad Institute, 2012).
Values without a mark were called inactive.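 Rule for the calls: active = compounds lowering the uptake signal whose fitted half-maximal concentration is at most twice their top valid dose; inconclusive = flat curve between 30% and 70% signal loss, or poor fit; inactive = opposite direction, flat near zero, or potency beyond limit.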

Test: DiI-HDL uptake inhibition in parental ldlA7 cells, dose response, counter-screen for SR-BI HDL uptake inhibitor project, cell-based, CHO ldlA7, fluorescence, dry powder, set 2 (AID 624007)
Details: 3 h
In short: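 Assay system: ldlA7 CHO cells without LDL receptor, no mSR-BI overexpression; Medium: HEPES-buffered (pH 7.4) F12 plus 0.5% fatty acid-free BSA; Reagent: DiI-labelled HDL, 10 µg/mL final; Schedule: 3 h co-incubation of compounds and DiI-HDL at 37 °C; Detection: DiI fluorescence, bottom read, Ex 550/Em 595 nm.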

Work on `CC(C)NC(=O)Nc1ccc2c(c1)C(=O)N([C@H](C)CO)C[C@@H](C)[C@@H](CN(C)S(=O)(=O)c1ccc(Cl)cc1)O2` yielded a DiI-HDL uptake signal change vs neutral control (%), lower = more inhibition (at 0.6 nM) of 5.71%.
Work on `CC(C)NC(=O)Nc1ccc2c(c1)CC(=O)N([C@H](C)CO)C[C@@H](C)[C@H](CN(C)S(=O)(=O)c1ccc(Cl)cc1)O2` yielded a DiI-HDL uptake signal change vs neutral control (%), lower = more inhibition (at 0.1 nM) of 4.77%.
In the case of `C=CCOC(=O)N(C)C[C@@H]1Oc2ccc(N)cc2C(=O)N([C@H](C)CO[Si](C)(C)C(C)(C)C)C[C@H]1C`, the DiI-HDL uptake signal change vs neutral control (%), lower = more inhibition (at 35000 nM) was 4.25%.
Compound `CC(C)NC(=O)Nc1ccc2c(c1)C(=O)N([C@H](C)CO)C[C@@H](C)[C@H](CN(C)S(=O)(=O)c1ccc(Cl)cc1)O2` has a DiI-HDL uptake signal change vs neutral control (%), lower = more inhibition (at 0.001 nM) of -2.43% and a DiI-HDL uptake signal change vs neutral control (%), lower = more inhibition (at 0.1 nM) of 5.95%.
Work on `CC(C)NC(=O)Nc1ccc2c(c1)C(=O)N([C@@H](C)CO)C[C@H](C)[C@@H](CN(C)S(=O)(=O)c1ccc(Cl)cc1)O2` yielded a DiI-HDL uptake signal change vs neutral control (%), lower = more inhibition (at 0.002 nM) of 5.3%.
`C=CCOC(=O)N(C)C[C@@H]1Oc2ccc(NC(=O)NC(C)C)cc2C(=O)N([C@H](C)CO[Si](C)(C)C(C)(C)C)C[C@H]1C` showed a DiI-HDL uptake signal change vs neutral control (%), lower = more inhibition (at 35000 nM) of 18.2%.
`CC(C)NC(=O)Nc1ccc2c(c1)C(=O)N([C@@H](C)CO)C[C@H](C)[C@H](CN(C)S(=O)(=O)c1ccc(Cl)cc1)O2` showed a DiI-HDL uptake signal change vs neutral control (%), lower = more inhibition (at 46 nM) of 8.74%.
Work on `C=CCOC(=O)N(C)C[C@@H]1Oc2ccc(NC(=O)OCC3c4ccccc4-c4ccccc43)cc2C(=O)N([C@H](C)CO)C[C@H]1C` yielded a DiI-HDL uptake signal change vs neutral control (%), lower = more inhibition (at 35000 nM) of 18.3%.
`CC(C)NC(=O)Nc1ccc2c(c1)C(=O)N([C@@H](C)CO)C[C@@H](C)[C@@H](CN(C)S(=O)(=O)c1ccc(Cl)cc1)O2` gave a DiI-HDL uptake signal change vs neutral control (%), lower = more inhibition (at 1.6 nM) of 4.53%.
